In ChEMBL document CHEMBL4270606, “Pyridine bioisosteres of potent GluN2B subunit containing NMDA receptor antagonists with benzo[7]annulene scaffold” (Eur J Med Chem, 2018):

What was measured:
[1] = molecular target: T1, Sigma intracellular receptor 2 (Rattus norvegicus, UniProt Q5U3Y7); assay: Displacement of [3H]-di-o-tolylguanidine from sigma2 receptor in rat liver membranes incubated for 120 mins by scintillation counting method; format: cell membranes, Membrane
T1 sequence (Q5U3Y7 whole entry): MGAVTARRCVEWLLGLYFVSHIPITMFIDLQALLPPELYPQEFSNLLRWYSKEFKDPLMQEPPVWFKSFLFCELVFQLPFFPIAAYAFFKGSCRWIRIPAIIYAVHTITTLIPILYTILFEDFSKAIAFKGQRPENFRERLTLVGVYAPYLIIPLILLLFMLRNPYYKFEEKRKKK

[2] = Displacement of [3H]-(+)-MK-801 from PCP binding site of NMDA receptor in pig brain cortex membranes after 120 mins by solid scintillation counting; format: cell membranes, Sus scrofa
How it was run: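 Pig brain cortex membranes (about 100 µg protein) incubated with 2 nM [3H]-(+)-MK-801 and test compound at 10^-5 to 10^-9 mol/L (final) in 5 mM TRIS/1 mM EDTA, pH 7.5, at rt with shaking. Nonspecific binding defined with 10 µM unlabeled (+)-MK-801. Filtration, melted solid scintillator, [3H] counting. Duplicates. IC50 by non-linear regression, converted to Ki via Cheng-Prusoff (Kd 2.26 nM). Mean ± SEM of three experiments.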

Sus scrofa = species: Sus scrofa; assay: Displacement of [3H]-(+)-MK-801 from PCP binding site of NMDA receptor in pig brain cortex membranes at 1 uM after 120 mins by solid scintillation counting relative to control; format: cell membranes
How it was run: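 Single 1 µM test concentration: inhibition (%) of 2 nM [3H]-(+)-MK-801 binding to pig brain cortex membranes (about 100 µg protein). Buffer was 5 mM TRIS/1 mM EDTA, pH 7.5, at rt. Nonspecific binding defined with 10 µM unlabeled (+)-MK-801. Bound radioactivity collected by filtration and counted by solid scintillation.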

[3] = molecular target: Sigma non-opioid intracellular receptor 1 (Cavia porcellus, UniProt Q60492); assay: Displacement of [3H]-(+)-pentazocine from sigma1 receptor in guinea pig brain cortex membrane after 120 mins by scintillation counting method; format: cell membranes
Sigma non-opioid intracellular receptor 1, sequence (Q60492 whole entry): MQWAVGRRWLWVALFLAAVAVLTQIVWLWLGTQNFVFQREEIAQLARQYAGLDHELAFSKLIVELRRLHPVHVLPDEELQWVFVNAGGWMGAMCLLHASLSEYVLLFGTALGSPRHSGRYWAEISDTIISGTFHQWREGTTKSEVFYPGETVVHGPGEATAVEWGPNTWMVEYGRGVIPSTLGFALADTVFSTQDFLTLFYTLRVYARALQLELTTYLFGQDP

[4] = molecular target: Glutamate NMDA receptor; GRIN1/GRIN2B (Homo sapiens, UniProt Q05586+Q13224); assay: Displacement of [3H]-ifenprodil from GluN1a/GluN2B (unknown origin) expressed in L(tk-) cell membranes after 120 mins by scintillation counting analysis
Glutamate NMDA receptor; GRIN1/GRIN2B, sequence (Q13224 whole entry, other chains not shown): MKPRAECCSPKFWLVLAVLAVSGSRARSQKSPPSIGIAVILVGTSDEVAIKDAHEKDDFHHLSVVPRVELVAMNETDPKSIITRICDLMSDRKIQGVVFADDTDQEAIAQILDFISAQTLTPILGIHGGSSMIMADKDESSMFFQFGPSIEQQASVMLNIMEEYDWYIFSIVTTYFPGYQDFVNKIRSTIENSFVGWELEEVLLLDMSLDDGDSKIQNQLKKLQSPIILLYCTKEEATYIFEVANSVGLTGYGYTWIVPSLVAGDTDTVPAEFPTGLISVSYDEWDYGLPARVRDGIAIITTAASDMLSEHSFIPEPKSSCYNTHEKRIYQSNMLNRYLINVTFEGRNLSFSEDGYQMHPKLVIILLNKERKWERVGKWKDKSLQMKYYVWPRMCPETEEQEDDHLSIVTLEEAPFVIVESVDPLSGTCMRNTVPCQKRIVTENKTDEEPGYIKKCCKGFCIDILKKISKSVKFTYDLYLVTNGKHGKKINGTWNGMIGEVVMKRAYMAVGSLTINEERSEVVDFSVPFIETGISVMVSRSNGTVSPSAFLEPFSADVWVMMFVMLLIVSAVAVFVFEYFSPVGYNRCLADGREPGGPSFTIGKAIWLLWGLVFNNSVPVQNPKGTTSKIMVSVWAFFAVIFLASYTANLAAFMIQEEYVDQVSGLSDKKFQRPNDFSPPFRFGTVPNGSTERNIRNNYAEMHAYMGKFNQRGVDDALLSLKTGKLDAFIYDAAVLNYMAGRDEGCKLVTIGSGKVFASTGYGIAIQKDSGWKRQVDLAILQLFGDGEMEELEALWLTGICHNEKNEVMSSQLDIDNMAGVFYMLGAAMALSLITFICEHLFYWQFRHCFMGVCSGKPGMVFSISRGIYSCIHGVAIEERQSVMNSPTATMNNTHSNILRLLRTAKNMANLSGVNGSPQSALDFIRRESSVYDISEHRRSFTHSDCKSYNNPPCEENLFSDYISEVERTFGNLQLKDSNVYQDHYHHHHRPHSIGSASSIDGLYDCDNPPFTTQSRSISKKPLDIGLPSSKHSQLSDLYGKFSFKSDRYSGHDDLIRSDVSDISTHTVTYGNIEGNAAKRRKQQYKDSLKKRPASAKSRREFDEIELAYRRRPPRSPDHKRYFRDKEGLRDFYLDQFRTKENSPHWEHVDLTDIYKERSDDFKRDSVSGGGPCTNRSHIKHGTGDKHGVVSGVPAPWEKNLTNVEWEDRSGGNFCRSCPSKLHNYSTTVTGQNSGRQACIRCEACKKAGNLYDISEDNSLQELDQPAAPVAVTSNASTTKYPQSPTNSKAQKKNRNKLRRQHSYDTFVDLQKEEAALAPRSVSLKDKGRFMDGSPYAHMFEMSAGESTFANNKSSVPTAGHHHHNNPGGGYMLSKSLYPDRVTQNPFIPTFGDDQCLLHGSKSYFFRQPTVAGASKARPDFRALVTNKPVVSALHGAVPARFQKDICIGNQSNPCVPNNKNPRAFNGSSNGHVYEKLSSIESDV

Question: For `c1ccc(CNC2CCc3cccnc3CC2)cc1` (stereo not given), which Ki [1] is on record?
Answer: Its Ki is 490 nM.

Question: What about the IC50 [2] of the same compound?
Answer: The IC50 was over 1000 nM.

Question: What about the inhibition (Sus scrofa) of the same compound?
Answer: The inhibition was 0%.

Question: What about the Ki [3] of the same compound?
Answer: Its Ki is 942 nM.

Question: And the Ki [4]?
Answer: The Ki was over 1000 nM.

Question: What does the source list for `c1ccc(CCCCNC2CCc3cccnc3CC2)cc1` (stereo not given)?
Answer: Ki [1]: 68 nM; IC50 [2]: > 1000 nM; inhibition (Sus scrofa): 8%; Ki [3]: 214 nM; Ki [4]: 149 nM

Question: What does the source list for `c1ccc(CCCNC2CCc3cccnc3CC2)cc1` (stereo not given)?
Answer: Ki [1]: 276 nM; IC50 [2]: > 1000 nM; inhibition (Sus scrofa): 10%; Ki [3]: 992 nM; Ki [4]: 302 nM

Question: For `CN(CCCc1ccccc1)C1CCc2cccnc2CC1` (stereo not given), which Ki [1] is on record?
Answer: The Ki was 68 nM.

Question: And the IC50 [2]?
Answer: Its IC50 is over 1000 nM.

Question: And the inhibition (Sus scrofa)?
Answer: Its inhibition is 0%.

Question: What about the Ki [3] of the same compound?
Answer: Its Ki is 261 nM.

Question: What about the Ki [4] of the same compound?
Answer: Its Ki is 445 nM.

Question: Which results are given for `CN(CCCCc1ccccc1)C1CCc2cccnc2CC1` (stereo not given)?
Answer: Ki [1]: 115 nM; IC50 [2]: > 1000 nM; inhibition (Sus scrofa): 5%; Ki [3]: 263 nM; Ki [4]: 477 nM
